Experimental data reported in publication PMC10053325 (Cell chemical biology, 2020).
Substitutions are numbered along the chain they refer to.

Assays:
SMAD4^R361H-SMAD3 PPI [1] = target: T1, SMAD4^R361H-SMAD3 PPI (Homo sapiens, UniProt Q13485, R361H); assay: TR-FRET assay for SMAD4^R361H/SMAD3 PPI in HEK293T cell lysate; format: binding; details: primary screening, compounds 20 μM
Target sequence in this assay (P84022 whole entry partner, one chain of several): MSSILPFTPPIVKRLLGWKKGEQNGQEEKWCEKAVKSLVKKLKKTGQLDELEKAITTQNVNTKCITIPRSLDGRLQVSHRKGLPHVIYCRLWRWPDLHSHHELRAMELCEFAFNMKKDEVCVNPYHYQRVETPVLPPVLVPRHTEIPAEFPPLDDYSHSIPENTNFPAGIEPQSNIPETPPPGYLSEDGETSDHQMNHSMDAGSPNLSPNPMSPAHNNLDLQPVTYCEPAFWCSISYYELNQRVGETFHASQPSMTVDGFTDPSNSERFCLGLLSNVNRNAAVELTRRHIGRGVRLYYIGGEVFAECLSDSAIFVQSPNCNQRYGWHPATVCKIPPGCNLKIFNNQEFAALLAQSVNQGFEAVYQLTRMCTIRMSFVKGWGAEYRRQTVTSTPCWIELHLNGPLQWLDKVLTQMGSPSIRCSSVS

[2] = test system: isogenic HCT116 R361H cells; assay: Flow cytometry-based cell-cycle analysis; set-up: species or system human; details: TGF-β 10 ng/mL, Ro-31-8220 1 μM, Go-6983 10 μM
Method in brief: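 Cells serum-starved 24 h, then placed in 10% FBS medium with TGF-β (10 ng/mL) and/or test compound for 24 h. Fixed in 70% ethanol overnight at 4°C, RNase-treated (1 mg/ml, 30 min, 37°C), stained with 40 μg/ml PI for 30 min. 5,000 cells per sample analysed by flow cytometry; % G1/S given as mean ± SD of three independent experiments.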

[3] = test system: isogenic HCT116 cells (SMAD4 R361H, null); assay: Western blot of TGF-β-induced p15, p21, N-cadherin and Vimentin proteins; format: cell-based, human; details: R361H mutant cells, TGF-β 10 ng/mL, compound 1 μM
Method in brief: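 Isogenic HCT116 SMAD4-null or R361H cells treated with TGF-β (10 ng/mL) and/or test compound (1 μM). Lysates run on 10% SDS-PAGE and transferred to nitrocellulose (100 V, 2 h, 4°C). Membranes blocked 1 h in 5% milk/TBST, probed overnight at 4°C, and developed by chemiluminescence. Representative of three independent experiments.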

SMAD4^R361H = target: T2, SMAD4^R361H (Homo sapiens, UniProt Q13485, R361H); assay: Cycloheximide; format: cell-based; details: RCM-1 cells, CHX chase
T2 sequence (Q13485 1-552 R361H): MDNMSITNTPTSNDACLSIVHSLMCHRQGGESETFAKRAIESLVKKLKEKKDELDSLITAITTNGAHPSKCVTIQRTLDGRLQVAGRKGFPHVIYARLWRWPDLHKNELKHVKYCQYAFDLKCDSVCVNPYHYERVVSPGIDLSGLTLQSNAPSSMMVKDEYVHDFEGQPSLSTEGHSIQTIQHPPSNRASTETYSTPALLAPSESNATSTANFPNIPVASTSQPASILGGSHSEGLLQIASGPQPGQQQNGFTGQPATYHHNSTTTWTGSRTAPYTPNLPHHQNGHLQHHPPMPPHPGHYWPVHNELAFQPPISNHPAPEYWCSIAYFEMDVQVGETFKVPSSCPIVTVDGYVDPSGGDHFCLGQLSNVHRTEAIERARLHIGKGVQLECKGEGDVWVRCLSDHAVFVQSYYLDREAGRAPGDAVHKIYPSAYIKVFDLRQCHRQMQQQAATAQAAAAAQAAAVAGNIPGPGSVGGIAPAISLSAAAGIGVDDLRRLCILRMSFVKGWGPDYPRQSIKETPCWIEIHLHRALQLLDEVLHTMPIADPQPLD
Method in brief: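 RCM-1 cells grown 24 h in 24-well plates, then given 100 μg/mL cycloheximide with test compound or DMSO. At each time point cells scraped into 2X SDS sample buffer and boiled 5 min. Run on 10% SDS-PAGE and blotted with anti-SMAD4; SMAD4 densitometry normalized to β-actin. Performed three times.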

[4] = target: SMAD4^R361H interaction with R-SMADs (Homo sapiens, UniProt Q13485, R361H); assay: R-SMADs selectivity profiling by TR-FRET; format: binding; details: dose-response AUC; SMAD1/2/3/5/8
SMAD4^R361H interaction with R-SMADs, sequence (P84022 whole entry partner, one chain of several): as the sequence (P84022 whole entry partner, one chain of several) above

[5] = test system: SMAD4/SMAD3 transcriptional activity (SBE-luc); assay: SBE-driven luciferase reporter assay; format: cell-based, human; details: isogenic HCT116 R361H cells pre-treated with compound
Method in brief: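 […] cells in 6-well plates co-transfected with SBE4-Luc (1 μg) and Renilla (0.1 μg) plasmids. After 24 h, cells pretreated 6 h with test compound, then stimulated with TGF-β for 18 h. Dual-Glo read-out as Firefly/Renilla ratio, expressed as TGF-β-induced fold-of-change; assays repeated three times.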

SMAD4^R361H-SMAD3 PPI [6] = target: T1, SMAD4^R361H-SMAD3 PPI; assay: Endogenous co-immunoprecipitation of SMAD4 complex in RCM-1 cells; format: cell-based; details: 10 μM for 8 h, endogenous proteins
Method in brief: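 RCM-1 cells in 100 mm dishes exposed to 10 μM test compound or DMSO for 8 h, then lysed in PBS by sonication. About 1.5 mg total protein per IP incubated with antibody overnight at 4 °C, then with protein […] agarose beads 4 h at 4 °C. Beads washed four times in PBS; eluates probed for SMAD3 by western blot.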
Target sequence in this assay (P84022 2-425 partner limits assumed, one chain of several): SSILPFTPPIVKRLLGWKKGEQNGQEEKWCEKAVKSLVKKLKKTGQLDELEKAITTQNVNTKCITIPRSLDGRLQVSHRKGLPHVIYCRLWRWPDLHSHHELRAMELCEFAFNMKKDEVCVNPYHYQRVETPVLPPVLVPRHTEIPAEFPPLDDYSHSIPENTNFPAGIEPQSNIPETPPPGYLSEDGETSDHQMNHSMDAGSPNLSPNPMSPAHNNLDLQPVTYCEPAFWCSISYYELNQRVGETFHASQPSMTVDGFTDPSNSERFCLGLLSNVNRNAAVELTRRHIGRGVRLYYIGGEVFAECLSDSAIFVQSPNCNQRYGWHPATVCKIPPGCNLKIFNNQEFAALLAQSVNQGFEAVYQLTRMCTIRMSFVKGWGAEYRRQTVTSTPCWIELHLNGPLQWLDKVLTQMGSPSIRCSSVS

SMAD4 WT = target: T3, SMAD4 WT (Homo sapiens, UniProt Q13485); assay: Cellular thermal shift assay; format: cell-based; details: HCT116 cells, 10 μM for 8 h, compared with the DMSO control
T3 sequence (Q13485 1-552): T2 sequence (Q13485 1-552 R361H) with H361R
Method in brief: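 Cells at 60% confluency in 100 mm dishes given 10 μM test compound for 8 h. Pellets in PBS aliquoted and heated at 45~65 °C for 3 min, lysed by three liquid nitrogen/25 °C freeze-thaw cycles, spun 20,000g for 20 min at 4 °C. Soluble SMAD protein western-blotted with actin loading control. Thermal curves from densitometry; mean ± SD, three independent experiments.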

SMAD4^D351H/SMAD3 PPI = SMAD4^D351H/SMAD3 PPI (Homo sapiens, UniProt Q13485, D351H); assay: GST pull-down assay of GST-SMAD4-D351H with VF-SMAD3 in cell lysate; format: binding; details: versus DMSO control
SMAD4^D351H/SMAD3 PPI, sequence (Q13485 whole entry D351H): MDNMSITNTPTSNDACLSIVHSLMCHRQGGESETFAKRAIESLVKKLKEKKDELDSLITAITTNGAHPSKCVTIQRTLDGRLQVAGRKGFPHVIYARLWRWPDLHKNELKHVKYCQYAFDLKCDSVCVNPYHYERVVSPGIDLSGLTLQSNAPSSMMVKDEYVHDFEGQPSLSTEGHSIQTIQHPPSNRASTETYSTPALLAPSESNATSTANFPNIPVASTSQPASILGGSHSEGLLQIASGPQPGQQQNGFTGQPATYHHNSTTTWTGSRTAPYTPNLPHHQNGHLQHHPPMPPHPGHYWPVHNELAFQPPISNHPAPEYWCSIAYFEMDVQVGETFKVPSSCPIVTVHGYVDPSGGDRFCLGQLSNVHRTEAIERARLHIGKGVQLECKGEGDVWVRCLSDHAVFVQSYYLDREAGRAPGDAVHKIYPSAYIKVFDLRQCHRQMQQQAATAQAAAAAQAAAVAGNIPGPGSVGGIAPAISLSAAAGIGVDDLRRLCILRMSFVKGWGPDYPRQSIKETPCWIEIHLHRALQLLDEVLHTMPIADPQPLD
SMAD4^D351H/SMAD3 PPI, sequence (P84022 whole entry partner): as the sequence (P84022 whole entry partner, one chain of several) above
Method in brief: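 HEK293T cells co-transfected with Venus-flag-SMAD3 and mutant GST-SMAD4 and lysed after 48 h in 0.5% Triton X-100 buffer (20 mM Tris-HCl, 150 mM NaCl, 5% glycerol, 2 mM EDTA). Lysate incubated with test compound 3 h rotating at 4°C, then glutathione beads 2 h at 4°C. Beads washed three times, boiled in SDS buffer, and bound SMAD3 detected by western blot.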

[7] = test system: isogenic HCT116 R361H cells; assay: Colony formation assay; format: cell-based, human; details: TGF-β 10 ng/mL, Ro-31-8220 1 μM, Go-6983 10 μM, 15-day treatment
Method in brief: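 Single-cell suspensions seeded at 1,000 to 2,000 cells/well in 6-well plates, treated next day with TGF-β, test compound, or the combination. Agent-containing medium renewed every 3 days for 15 days. Colonies stained with crystal violet and colony area quantified from images. Mean ± SD, three independent experiments; Student's t-test.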

[8] = test system: isogenic HCT116 cells (SMAD4 WT, null, R361H); assay: Cell viability assay; format: cell-based, human
Method in brief: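 Isogenic HCT116 WT, SMAD4-null and R361H cells given TGF-β (10 ng/mL), test compound, or both; vehicle/DMSO controls. CellTiter-Blue added and incubated at 37°C. Fluorescence read at Ex 545/Em 615 nm, medium-only blank subtracted, normalized to untreated controls (% C). Mean ± SD of three independent experiments; Student's t-test.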

[9] = test system: isogenic HCT116 R361H cells; assay: Transcriptome profiling; format: cell-based, human; details: TGF-β 10 ng/mL, compound 1 μM

Row | Structure (SMILES) | potentiation effect (ΔTR-FRET) compared with the DMSO control (SMAD4^R361H-SMAD3 PPI [1]) [%] | sensitivity to TGF-β-induced G1/S cell-cycle arrest [2] | TGF-β-induced expression of p15, p21, N-cadherin and Vimentin proteins [3] | SMAD4^R361H protein half-life compared with DMSO control (SMAD4^R361H) | SMAD4^R361H protein half-life (SMAD4^R361H; compound-treated) | compound-induced TR-FRET signal for SMAD4^R361H with SMAD3 compared with other R-SMADs [4] | TGF-β-induced SBE-luc activity [5] | amount of SMAD3 in the SMAD4-R361H immune-complex (SMAD4^R361H-SMAD3 PPI [6]) | increase of Tm (ΔTm) of SMAD4 WT (SMAD4 WT) | SMAD3 level in the D351H GST pull-down complex (SMAD4^D351H/SMAD3 PPI) | colony area in combination with TGF-β [7] | sensitivity to TGF-β-induced growth suppression (cell viability) ([8]; SMAD4 R361H cells, with TGF-β 10 ng/mL, Ro-31-8220 1 μM, Go-6983 10 μM) | growth inhibition, compound alone ([8]; SMAD4 WT, null and R361H cells, 1 μM) | response to TGF-β in terms of DEGs [9]
1 | Cn1cc(C2=C(c3cn(CCCSC(=N)N)c4ccccc34)C(=O)NC2=O)c2ccccc21 [Ro-31-8220] | > 40 | regained sensitivity | significant increase | no significant difference | about 2 h | significantly higher | restored to a level similar to that of the WT cells | drastically restored | but not WT or SMAD3 | significantly restored | significantly decreased colony area | restored the sensitivity | did not result in any significant growth inhibition | reestablished to a similar degree to that of WT cells
2 | COc1ccc2c(c1)c(C1=C(c3c[nH]c4ccccc34)C(=O)NC1=O)cn2CCCN(C)C [Go-6983] | > 40 | – | – | – | – | significantly higher | – | – | – | significantly restored | A similar effect | – | – | –
